Results: ChEMBL document CHEMBL3525942, “Disposition and metabolism of [14C]SB-649868, an orexin 1 and 2 receptor antagonist, in humans” (Drug Metab Dispos, 2011)

Columns and labels:
[1] = Drug level in human urine treated with [14C]SB-649868 at 30 mg, po single dose after 0 to 72 hrs by HPLC-MSn analysis; settings: in vivo, 0-72 h
Plasma [2] = test: Drug level in human plasma assessed as radioactivity treated with [14C]SB-649868 at 30 mg, po single dose after 12 hrs by HPLC-MSn analysis; type: ADME, organism-based; set-up: dosed compound name [14C]SB-649868; settings: in vivo
In short: (§1)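 Plasma taken 3, 12, 24 and 48 h after one oral 30 mg [14C] dose, extracted, and run on radio-HPLC: C8 column, 45 mM ammonium acetate pH 3.8 and acetonitrile gradient, 1 ml/min. Fractions collected into scintillant plates and counted 5 min. Extraction recovery measured; data corrected when recovery was <85%. Values are % of plasma radioactivity, BQL 1%; n=7 at 3 and 12 h.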

[3] = Drug level in human feces treated with [14C]SB-649868 at 30 mg, po single dose by HPLC-MSn analysis; settings: in vivo
Plasma [4] = test: Drug level in human plasma assessed as radioactivity treated with [14C]SB-649868 at 30 mg, po single dose after 3 hrs by HPLC-MSn analysis; type: ADME, organism-based; set-up: dosed compound name [14C]SB-649868; settings: in vivo
In short: as §1

Plasma [5] = test: Drug level in human plasma assessed as radioactivity treated with [14C]SB-649868 at 30 mg, po single dose after 48 hrs by HPLC-MSn analysis; type: ADME, organism-based; set-up: dosed compound name [14C]SB-649868; settings: in vivo
In short: as §1

Plasma [6] = test: Drug level in human plasma assessed as radioactivity treated with [14C]SB-649868 at 30 mg, po single dose after 24 hrs by HPLC-MSn analysis; type: ADME, organism-based; set-up: dosed compound name [14C]SB-649868; settings: in vivo
In short: as §1

## Cc1nc(C(=O)N2CCCC[C@H]2CN2C(=O)c3cccc(O)c3CC2O)c(-c2ccc(F)cc2)s1 (stereo not given in full)
[1]
  Compound recovery: 0.2%
Plasma [2]
  Compound recovery: 16.8%
[3]
  Compound recovery: 2.6%
Plasma [4]
  Compound recovery: 6%
Plasma [5]
  Compound recovery: 15.1%
Plasma [6]
  Compound recovery: 19.3%

## Cc1nc(C(=O)N[C@@H](CCCC(=O)O)CNC(=O)c2cccc3occc23)c(-c2ccc(F)cc2)s1
[1]
  Compound recovery: Below quantification limit
[3]
  Compound recovery: 1.1%

## Cc1nc(C(=O)N2CCCC[C@H]2CNC(=O)c2cccc(O)c2CC(=O)O)c(-c2ccc(F)cc2)s1
[1]
  Compound recovery: 1.5%
Plasma [2]
  Compound recovery: 6.7%
[3]
  Compound recovery: 10.3%
Plasma [4]
  Compound recovery: < 1
Plasma [5]
  Compound recovery: < 1
Plasma [6]
  Compound recovery: 4.2%

## Cc1nc(C(=O)N2CCCC[C@H]2CNC(=O)c2cccc3oc(O)cc23)c(-c2ccc(F)cc2)s1
[1]
  Compound recovery: 0.6%
